ChEMBL document CHEMBL3421610, “Antimalarial activity of 4-amidinoquinoline and 10-amidinobenzonaphthyridine derivatives” (J Med Chem, 2015)
Converted amounts (≈) assume the structure as drawn.

What was measured:
[1] = Half life in human liver microsomes at 1 uM by LC/MS analysis; type: ADME
Outline: (§1)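 Compound at 1 µM final, diluted from […], with 0.5 mg/mL pooled human or mouse liver microsomes, NADP, MgCl2 and 0.1 M PBS pH 7.4. Reaction started with 1 U/mL G6PD and shaken at 37 °C. Aliquots quenched in cold acetonitrile at 0, 10, 20, 30 and 60 min and quantified by LC/MS. Half-life from log plot of total ion chromatogram area remaining.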

[2] = Half life in mouse liver microsomes at 1 uM by LC/MS analysis; type: ADME; outline: as §1
[3] = system: Plasmodium falciparum; test: Antimalarial activity against chloroquine-sensitive Plasmodium falciparum D6 assessed as growth inhibition after 18 hrs by [3H]-hypoxanthine uptake assay; type: functional, organism-based
Outline: (§2)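 P. falciparum clones D6, W2 and TM91C235; modified semiautomated microdilution. Compounds in DMSO, diluted in RPMI 1640 with 10% human plasma, tested over (1.56-100) x 10^-9 M; final DMSO 0.25-0.5%. Inoculum 0.5% parasitemia, 1% hematocrit. 24 h incubation, then [3H]-hypoxanthine added, further 18 h. Harvested and read by scintillation counting; IC50 by nonlinear regression.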

[4] = system: Plasmodium falciparum; test: Antimalarial activity against chloroquine-resistant Plasmodium falciparum W2 assessed as growth inhibition after 18 hrs by [3H]-hypoxanthine uptake assay; type: functional, organism-based; outline: as §2
[5] = system: Plasmodium falciparum; test: Antimalarial activity against chloroquine-resistant Plasmodium falciparum C235 assessed as growth inhibition after 18 hrs by [3H]-hypoxanthine uptake assay; type: functional, organism-based; outline: as §2
[6] = system: HepG2; test: Cytotoxicity against human HepG2 cells after 48 hrs by MTT assay; type: cell-based; settings: HepG2, 48 h
Outline: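 HepG2 cells in supplemented MEM, plated at 9570 cells/well in 384-well format and incubated overnight at 37 °C, 5% CO2. Twelve duplicate 1.6-fold dilutions, 57–10,000 ng/ml, incubated 48 h. MTT added for 1 h at room temperature in the dark, formazan dissolved in acidified isopropanol, absorbance read. IC50 by sigmoidal variable-slope nonlinear regression; tryptanthrin control.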

[7] = biological target: hERG (KCNH2) (Homo sapiens, UniProt Q12809); test: Inhibition of human ERG expressed in CHL cells assessed as tail current at 10 uM after 7 mins by patch clamp assay relative to control; type: cell-based; settings: CHL cells expressing human ERG
hERG (KCNH2), sequence (Q12809 whole entry): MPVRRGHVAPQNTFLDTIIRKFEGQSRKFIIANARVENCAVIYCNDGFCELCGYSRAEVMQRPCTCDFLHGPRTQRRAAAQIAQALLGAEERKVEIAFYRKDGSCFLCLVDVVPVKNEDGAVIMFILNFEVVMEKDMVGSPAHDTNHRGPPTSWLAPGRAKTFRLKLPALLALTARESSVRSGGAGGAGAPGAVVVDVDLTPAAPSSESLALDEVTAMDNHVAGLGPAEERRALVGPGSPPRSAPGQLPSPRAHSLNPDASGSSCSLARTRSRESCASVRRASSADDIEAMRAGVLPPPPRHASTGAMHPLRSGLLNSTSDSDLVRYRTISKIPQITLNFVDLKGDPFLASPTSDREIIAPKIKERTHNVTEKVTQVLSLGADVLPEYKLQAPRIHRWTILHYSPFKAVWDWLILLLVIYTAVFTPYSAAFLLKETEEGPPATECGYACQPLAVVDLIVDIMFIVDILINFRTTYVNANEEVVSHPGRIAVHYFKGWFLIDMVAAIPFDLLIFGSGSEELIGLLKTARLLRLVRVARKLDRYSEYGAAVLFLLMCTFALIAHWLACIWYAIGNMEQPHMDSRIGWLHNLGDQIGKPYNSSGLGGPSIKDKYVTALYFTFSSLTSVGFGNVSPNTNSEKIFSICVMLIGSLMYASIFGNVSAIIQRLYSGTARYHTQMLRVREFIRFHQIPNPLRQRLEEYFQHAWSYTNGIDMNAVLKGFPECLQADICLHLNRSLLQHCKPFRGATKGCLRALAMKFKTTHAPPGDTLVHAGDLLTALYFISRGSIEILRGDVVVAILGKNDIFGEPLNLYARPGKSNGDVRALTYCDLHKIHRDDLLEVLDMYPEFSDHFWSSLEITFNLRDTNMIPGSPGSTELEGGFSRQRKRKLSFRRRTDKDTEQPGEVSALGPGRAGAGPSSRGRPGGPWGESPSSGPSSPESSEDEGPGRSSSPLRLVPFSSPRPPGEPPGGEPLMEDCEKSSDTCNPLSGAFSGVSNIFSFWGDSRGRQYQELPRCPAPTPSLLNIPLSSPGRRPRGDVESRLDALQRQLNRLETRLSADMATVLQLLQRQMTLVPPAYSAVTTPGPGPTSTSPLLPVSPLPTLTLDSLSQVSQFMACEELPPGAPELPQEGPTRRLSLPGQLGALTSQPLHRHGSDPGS

## C/C(=N/c1ccnc2cc(Cl)ccc12)NCCCN1CCOCC1
[1]
  half-life at 1 µM: 25 min
[2]
  half-life at 1 µM: 22 min
[3]
  IC50: 327 nM
[4]
  IC50: 295 nM
[5]
  IC50: 578 nM
[6]
  IC50: > 30.3 µg/mL

## C/C(=N/c1ccnc2cc(Cl)ccc12)NCCc1ccncc1
[1]
  half-life at 1 µM: 47 min
[2]
  half-life at 1 µM: 13 min
[3]
  IC50: 920 nM
[4]
  IC50: 617 nM
[5]
  IC50: 719 nM
[6]
  IC50: 11.3 µg/mL (≈ 34.7 µM)

## COc1ccc2nc3cc(Cl)ccc3c(N/C(=N/CCCN3CCCCC3)C(C)C)c2n1
[1]
  half-life at 1 µM: 9 min
[2]
  half-life at 1 µM: 8 min
[3]
  IC50: 1.1 nM
[4]
  IC50: 3.96 nM
[5]
  IC50: 1.94 nM
[6]
  IC50: 2.01 µg/mL (≈ 4.42 µM)
[7]
  inhibition at 7 min, 10 µM: 69.6%

## CCN(CC)CCCN(CCCN(CC)CC)/C(=N\c1c2ccc(Cl)cc2nc2ccc(OC)nc12)C(C)C
[1]
  half-life at 1 µM: > 60 min
[2]
  half-life at 1 µM: > 60 min
[3]
  IC50: 1.1 nM
[4]
  IC50: 6.1 nM
[5]
  IC50: 3.2 nM
[6]
  IC50: 0.668 µg/mL (≈ 1.2 µM)
[7]
  inhibition at 7 min, 10 µM: 32.5%

## C/C(=N/c1ccnc2cc(Cl)ccc12)NC1CCN(C)CC1
[1]
  half-life at 1 µM: > 60 min
[2]
  half-life at 1 µM: > 60 min
[3]
  IC50: 76 nM
[4]
  IC50: 275 nM
[5]
  IC50: 89 nM
[6]
  IC50: > 30.3 µg/mL

## COc1ccc2nc3cc(Cl)ccc3c(N/C(=N/CCCN(C)C)C(C)C)c2n1
[1]
  half-life at 1 µM: 33 min
[2]
  half-life at 1 µM: 46 min
[3]
  IC50: 2.2 nM
[4]
  IC50: 9.7 nM
[5]
  IC50: 4.3 nM
[6]
  IC50: 3.56 µg/mL (≈ 8.6 µM)
[7]
  inhibition at 7 min, 10 µM: 72.1%

## CC(C)/C(=N/c1ccnc2cc(Cl)ccc12)NC1CCN(Cc2ccccc2)CC1
[1]
  half-life at 1 µM: 25 min
[2]
  half-life at 1 µM: 30 min
[3]
  IC50: 15 nM
[4]
  IC50: 58.7 nM
[5]
  IC50: 30.9 nM
[6]
  IC50: 5.15 µg/mL (≈ 12.2 µM)
[7]
  inhibition at 7 min, 10 µM: 51.8%

## CCN(CC)CCC/N=C(\c1cccnc1)N(CCCN(CC)CC)c1ccnc2cc(Cl)ccc12
[1]
  half-life at 1 µM: > 60 min
[2]
  half-life at 1 µM: > 60 min
[3]
  IC50: 34.8 nM
[4]
  IC50: 383 nM
[5]
  IC50: 290 nM
[6]
  IC50: 2.94 µg/mL (≈ 5.78 µM)

## O=C1c2ccccc2-n2c1nc1ccccc1c2=O [TRYPTANTHRIN]
[6]
  IC50: 0.305 µg/mL (≈ 1.23 µM)

## COc1ccc2nc3cc(Cl)ccc3c(N(CCCN(C)C)/C(C)=N/CCCN(C)C)c2n1
[1]
  half-life at 1 µM: > 60 min
[2]
  half-life at 1 µM: > 60 min
[3]
  IC50: 11.7 nM
[4]
  IC50: 80.8 nM
[5]
  IC50: 51 nM
[6]
  IC50: 1.7 µg/mL (≈ 3.6 µM)
[7]
  inhibition at 7 min, 10 µM: 18.3%

## CCN(CC)CCCCCN/C(C)=N\c1ccnc2cc(Cl)ccc12
[1]
  half-life at 1 µM: 56 min
[2]
  half-life at 1 µM: > 60 min
[3]
  IC50: 125 nM
[4]
  IC50: 455 nM
[5]
  IC50: 175 nM
[6]
  IC50: 12.5 µg/mL (≈ 34.5 µM)

## OC(c1cc(C(F)(F)F)nc2c(C(F)(F)F)cccc12)C1CCCCN1 (stereo not drawn) [MEFLOQUINE]
[7]
  inhibition at 7 min, 10 µM: 95%

## CCN(CC)CCCN/C(C)=N\c1ccnc2cc(Cl)ccc12
[1]
  half-life at 1 µM: > 60 min
[2]
  half-life at 1 µM: > 60 min
[3]
  IC50: 138 nM
[4]
  IC50: 226 nM
[5]
  IC50: 133 nM
[6]
  IC50: > 10 µg/mL

## C/C(=N/c1ccnc2cc(Cl)ccc12)NCCC1CCN(c2ccncc2)CC1
[1]
  half-life at 1 µM: > 60 min
[2]
  half-life at 1 µM: > 60 min
[3]
  IC50: 36.4 nM
[4]
  IC50: 193 nM
[5]
  IC50: 64 nM
[6]
  IC50: 6.73 µg/mL (≈ 16.5 µM)

## CCN(CC)CCC/N=C(/Nc1c2ccc(Cl)cc2nc2ccc(OC)nc12)c1ccccc1
[1]
  half-life at 1 µM: 16 min
[2]
  half-life at 1 µM: 26 min
[3]
  IC50: 1.7 nM
[4]
  IC50: 5.6 nM
[5]
  IC50: 2.8 nM
[6]
  IC50: 3.7 µg/mL (≈ 7.77 µM)

## CCCCN(CCCC)CCC(O)c1cc2c(Cl)cc(Cl)cc2c2cc(C(F)(F)F)ccc12 (stereo not drawn) [HALOFANTRINE]
[7]
  inhibition at 7 min, 10 µM: 100%

## CCN(CC)CCC/N=C(/N=c1\ccn(CCCN(CC)CC)c2cc(Cl)ccc12)c1cccnc1
[1]
  half-life at 1 µM: > 60 min
[2]
  half-life at 1 µM: > 60 min
[3]
  IC50: 2500 nM
[4]
  IC50: 3920 nM
[5]
  IC50: 2660 nM
[6]
  IC50: 14.1 µg/mL (≈ 27.7 µM)

## CCN(CC)CCN/C(C)=N\c1ccnc2cc(Cl)ccc12
[1]
  half-life at 1 µM: 26 min
[2]
  half-life at 1 µM: 18 min
[3]
  IC50: 189 nM
[4]
  IC50: 296 nM
[5]
  IC50: 182 nM
[6]
  IC50: 1.32 µg/mL (≈ 4.15 µM)
